Assay results reported in ChEMBL document CHEMBL2311508, “A natural product inspired hybrid approach towards the synthesis of novel pentamidine based scaffolds as potential anti-parasitic agents” (Bioorg Med Chem Lett, 2013).
Converted amounts (≈) assume the structure as drawn. The source made the active and inactive calls. No cut-off for these calls is given here.

Assays:
[1] = tested on: Leishmania donovani; test: Antileishmanial activity against amastigote stage of Leishmania donovani infected in mouse J774A.1 cells assessed as intracellular parasite growth inhibition at 40 uM after 72 hrs by luciferase reporter gene assay; assay type: functional, organism-based
Outline: (§1)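 Macrophages seeded at 4 × 10³ cells/100 µL/well in RPMI-1640 with 10% fetal calf serum, 37 °C, CO₂. After 24 h, medium replaced with fresh medium containing stationary-phase promastigotes (4 × 10⁴/100 µL/well), which were phagocytosed and transformed to amastigotes. Compounds added at up to 7 concentrations starting from 40 µM, 72 h at 37 °C. Steady-Glo luciferase read as RLU versus untreated controls; IC50 by logit regression.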

[2] = Selectivity index, ratio of CC50 for african green monkey Vero cells to IC50 for chloroquine-sensitive Plasmodium falciparum 3D7; assay type: functional
[3] = Cytotoxicity against african green monkey Vero cells after 72 hrs by MTT assay; assay type: cell-based; conditions: chlorocebus sabaeus
Outline: (§2)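 Mammalian cells exposed to compound dilutions for 72 h; MTT used for detection (modified Mosmann method). CC50 derived by nonlinear regression.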

[4] = tested on: Plasmodium falciparum; test: Antimalarial activity against chloroquine-resistant Plasmodium falciparum K1 assessed as parasite growth inhibition after 72 hrs by MSF assay; assay type: functional, organism-based; conditions: K1, 72 h
Outline: (§3)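 P. falciparum cultures in RPMI-1640-FBS; DMSO stock 5 mg/ml, test dilutions in culture medium; duplicate wells; 1.0% parasitized cell suspension at 0.8% parasitaemia; 37 °C, 5% CO2 in air, 72 h. Lysis buffer with SYBR Green I added, 1 h at 37 °C; fluorescence read at 485/530 nm excitation/emission as RFU. Chloroquine reference. IC50 in ng/mL.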

[5] = tested on: Plasmodium falciparum; test: Antimalarial activity against chloroquine-sensitive Plasmodium falciparum 3D7 assessed as parasite growth inhibition after 72 hrs by MSF assay; assay type: functional, organism-based; conditions: 3D7, 72 h; outline: as §3
[6] = (§4) Selectivity index, ratio of CC50 for human KB cells to IC50 for amastigote stage of Leishmania donovani infected in mouse J774A.1 cells; assay type: functional
Outline: (§5)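 SI = CC50 in KB cells (72 h MTT, nonlinear regression) divided by IC50 against intracellular amastigotes (72 h luciferase assay in infected macrophages, logit regression).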

[7] = (§6) Cytotoxicity against human KB cells after 72 hrs by MTT assay; assay type: cell-based; conditions: KB cells; outline: as §2
[8] = tested on: Leishmania donovani; test: Antileishmanial activity against amastigote stage of Leishmania donovani infected in mouse J774A.1 cells assessed as intracellular parasite growth inhibition after 72 hrs by luciferase reporter gene assay; assay type: functional, organism-based; conditions: J774.A1, 72 h; outline: as §1
[9] = tested on: KB; test: as §6; assay type: cell-based; conditions: kb, 72 h; outline: as §2
[10] = tested on: KB; test: as §4; assay type: functional; outline: as §5

Molecule	growth inhibition (GI) [1]	Ratio CC50/IC50 [2]	CC50 at 72 h [3]	IC50 [4]	IC50 [5]	Ratio CC50/IC50 [6]	CC50 at 72 h [7]	IC50 [8]	CC50 [9]	Ratio CC50/IC50 [10]
O=Cc1ccc(OCCCCCOc2ccc(/C=C/C(=O)c3ccc(Br)cc3)cc2)cc1	inactive	–	–	–	–	–	–	–	–	–
Cc1cc(N2CCN(c3ccccc3)CC2)nc(Nc2ccc(OCCCCCOc3ccc(Nc4nc(C)cc(N5CCN(c6ccccc6)CC5)n4)cc3)cc2)n1	–	1688	100 µg/mL (≈ 126 µM)	0.0531 µg/mL (≈ 0.0671 µM)	0.0592 µg/mL (≈ 0.0749 µM)	>232	> 400 µM	1.72 µM	–	–
SODIUM ANTIMONY GLUCONATE [listing 1 of 2 here]	–	–	–	–	–	–	–	–	398 µg/mL	–
Cc1cc(N2CCN(C)CC2)nc(Nc2ccc(OCCCCCOc3ccc(Nc4nc(C)cc(N5CCN(C)CC5)n4)cc3)cc2)n1	–	43.97	10.8 µg/mL (≈ 16.2 µM)	–	0.245 µg/mL (≈ 0.367 µM)	3.62	2.93 µM	0.81 µM	–	–
Nc1nc(-c2ccccc2)cc(-c2ccc(OCCCCCOc3ccc(-c4cc(-c5ccccc5)nc(N)n4)cc3)cc2)n1	–	–	–	–	–	>242.42	> 400 µM	0.96 µM	–	–
O=C(/C=C/c1ccc(OCCCCCOc2ccc(/C=C/C(=O)c3ccccc3)cc2)cc1)c1ccccc1	–	–	–	–	–	>242.42	> 400 µM	1.65 µM	–	–
COc1ccc(C(=O)/C=C/c2ccc(OCCCCCOc3ccc(C=O)cc3)cc2)cc1OC	–	–	–	–	–	0.49	13.9 µM	28.4 µM	–	–
N=C(N)c1ccc(OCCCCCOc2ccc(C(=N)N)cc2)cc1 [PENTAMIDINE]	–	–	–	–	–	2.58	52.7 µM	20.4 µM	–	–
Cc1cc(NC2CC2)nc(Nc2ccc(OCCCCCOc3ccc(Nc4nc(C)cc(NC5CC5)n4)cc3)cc2)n1	–	89.6	0.56 µg/mL (≈ 0.964 µM)	0.0113 µg/mL (≈ 0.0194 µM)	0.00625 µg/mL (≈ 0.0108 µM)	6.38	2.68 µM	0.42 µM	–	–
CCCCCCCCCCCCCCCCOP(=O)([O-])OCC[N+](C)(C)C [MILTEFOSINE]	–	–	–	–	–	0.25	–	–	–	–
Cc1cc(NCc2ccccc2)nc(Nc2ccc(OCCCCCOc3ccc(Nc4nc(C)cc(NCc5ccccc5)n4)cc3)cc2)n1	–	429.15	22.1 µg/mL (≈ 32.4 µM)	0.383 µg/mL (≈ 0.562 µM)	0.0514 µg/mL (≈ 0.0756 µM)	15.6	26 µM	1.67 µM	–	–
CCN(CC)CCCC(C)Nc1ccnc2cc(Cl)ccc12 (stereo not drawn) [CHLOROQUINE]	–	–	75 µg/mL (≈ 234 µM)	–	–	–	–	–	–	–
SODIUM ANTIMONY GLUCONATE [listing 2 of 2 here]	–	–	–	–	–	–	–	–	–	5.53
CCN1CCN(c2cc(C)nc(Nc3ccc(OCCCCCOc4ccc(Nc5nc(C)cc(N6CCN(CC)CC6)n5)cc4)cc3)n2)CC1	–	157.9	7.13 µg/mL (≈ 10.3 µM)	0.0221 µg/mL (≈ 0.0318 µM)	0.0451 µg/mL (≈ 0.065 µM)	12.17	3.65 µM	0.3 µM	–	–
COc1ccc(C(=O)/C=C/c2ccc(OCCCCCOc3ccc(/C=C/C(=O)c4ccc(OC)c(OC)c4)cc3)cc2)cc1OC	inactive	–	–	–	–	–	–	–	–	–
Cc1cc(NC2CCCC2)nc(Nc2ccc(OCCCCCOc3ccc(Nc4nc(C)cc(NC5CCCC5)n4)cc3)cc2)n1	–	57.71	18.1 µg/mL (≈ 28.4 µM)	–	0.313 µg/mL (≈ 0.492 µM)	1.11	1.69 µM	1.53 µM	–	–
Cc1cc(N2CCOCC2)nc(Nc2ccc(OCCCCCOc3ccc(Nc4nc(C)cc(N5CCOCC5)n4)cc3)cc2)n1	–	7.82	2.06 µg/mL (≈ 3.21 µM)	–	0.264 µg/mL (≈ 0.412 µM)	4.67	5.51 µM	1.18 µM	–	–
Cc1cc(NCc2ccc(F)cc2)nc(Nc2ccc(OCCCCCOc3ccc(Nc4nc(C)cc(NCc5ccc(F)cc5)n4)cc3)cc2)n1	–	1051.51	41.4 µg/mL (≈ 57.8 µM)	0.358 µg/mL (≈ 0.5 µM)	0.0394 µg/mL (≈ 0.055 µM)	6.16	8.68 µM	1.41 µM	–	–
COc1ccc(CNc2cc(C)nc(Nc3ccc(OCCCCCOc4ccc(Nc5nc(C)cc(NCc6ccc(OC)cc6)n5)cc4)cc3)n2)cc1	–	288.28	3.37 µg/mL (≈ 4.55 µM)	0.0236 µg/mL (≈ 0.0319 µM)	0.0117 µg/mL (≈ 0.0158 µM)	3.7	2.11 µM	0.57 µM	–	–
